From PubChem BioAssay AID1136 (Sanford-Burnham Center for Chemical Genomics, 2008)
In all, about 200,000 compounds went through this assay and fewer than 10 were called active.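 How the source made its calls: active means activation factor at least 2 at 20 µM; inactive means the rest.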 Only a sample is shown.

molecular target: Alkaline phosphatase, tissue-nonspecific isozyme (Homo sapiens) (UniProt P05186); experiment: activation of human TNAP, high DEA acceptor – biochemical, luminescence, uHTS, primary screen (AID 1136); settings: purified TNAP, CDP-star luminescence, 1 M DEA, 30 min; at 20 µM; stronger effect = higher value; 0 = EDTA background, 1 = DMSO-only activity
Procedure, shortened: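 system = human TNAP | amount = enzyme diluted 1/800 final | reagent = 100 µM CDP-star substrate | signal = luminescent substrate turnover signal | dosing = one dose, 20 µM | benchmarks = EDTA negative control, DMSO positive control | measure = activation factor | timing = 30 min reaction, room temperature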

Chain of Alkaline phosphatase, tissue-nonspecific isozyme (Homo sapiens) (P05186 whole entry, looked up): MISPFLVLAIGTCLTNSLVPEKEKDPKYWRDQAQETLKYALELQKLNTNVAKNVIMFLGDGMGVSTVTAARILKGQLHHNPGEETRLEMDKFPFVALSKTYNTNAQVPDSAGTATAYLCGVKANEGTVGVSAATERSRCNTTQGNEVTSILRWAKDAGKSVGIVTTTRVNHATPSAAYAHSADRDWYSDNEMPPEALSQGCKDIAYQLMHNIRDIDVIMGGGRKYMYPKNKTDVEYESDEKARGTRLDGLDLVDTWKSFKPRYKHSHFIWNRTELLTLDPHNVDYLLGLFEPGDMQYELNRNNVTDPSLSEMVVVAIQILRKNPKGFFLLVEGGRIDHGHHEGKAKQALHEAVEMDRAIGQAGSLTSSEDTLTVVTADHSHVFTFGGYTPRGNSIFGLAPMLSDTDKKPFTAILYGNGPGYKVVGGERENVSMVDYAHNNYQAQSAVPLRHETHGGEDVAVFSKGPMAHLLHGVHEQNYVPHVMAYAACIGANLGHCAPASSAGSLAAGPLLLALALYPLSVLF

Activation factor, inactive:
CCOC(=O)c1cccc(NC(=O)CCOc2ccccc2)c1 1, O=[N+]([O-])c1cc(S(=O)(=O)CCCN2CCOCC2)ccc1F 1, COc1ccc(/C=N/NC(=O)c2ccncc2)cc1CN1CCCc2ccccc21 1, CCOC(=O)C1(Cc2cccc(OC)c2)CCCN(S(=O)(=O)c2cccnc2)C1 (stereo unspecified) 1.1, COc1ccc(C)cc1NC(=O)CSc1nnc(CC(=O)Nc2ccccc2F)n1C 1.1, O=C1OC(/C=C/c2ccccc2)=NC/1=C/c1ccco1 1, Cc1cc(C)c(S(=O)(=O)N2CCOCC2)cc1C 1, COc1ccc(C(=O)NCC(=O)N/N=C/c2ccc([N+](=O)[O-])s2)cc1OC 0.9, C/C=C(\C)C(=O)NCCN1C2=NC[C@H](Cc3ccc(O)cc3)N2C[C@@H]1Cc1ccc(OC)cc1 1.1, O=C(CSCC(=O)Nc1cccc([N+](=O)[O-])c1)Nc1ccccc1 1, CN1CCN(c2ccc(NC(=O)c3ccc4c(c3)OCCO4)cc2Cl)CC1 1.1, CC1=CC2=NC(=O)CC(C)(C(=O)N(CC(=O)NC(C)(C)C)Cc3ccccc3)N2C=C1 (stereo unspecified) 1.1, Cc1nc2sc3c(c2c(=O)n1NC(=O)CCl)CCCC3 1, O=C(c1ccc(Cl)c([N+](=O)[O-])c1)N1CCN(c2ccccc2)CC1 1, Cc1[nH]c2ccccc2c1/C=C(/C#N)C(=O)NC(C)C 1, CCC1S/C(=N/N=C/c2ccco2)NC1=O (stereo unspecified) 1, O=C(Oc1cccc(O)c1)C1CCCCC1 1, COc1ccc(Sc2nc(-c3ccccc3)ncc2OC)cc1 1, Cc1ccccc1-c1n[nH]c(=S)n1/N=C/c1ccc(-c2ccccc2Br)o1 0.9, Cc1ccc(NS(=O)(=O)c2ccc(C)c(NC(=O)COc3ccc4ccccc4c3)c2)c(C)c1 1, COc1cc([N+](=O)[O-])ccc1NC(=O)CN1CCCC1 1, Cc1ccccc1CC1(CO)CCCN(Cc2ccc3c(c2)OCCO3)C1 (stereo unspecified) 1.1, COc1ccc(C(=O)Nc2c(Cl)cc(Cl)cc2C(=O)N2CCC(C)CC2)cc1 1, COCCCNC(=O)Cn1c(=O)n(Cc2ccccc2Cl)c(=O)c2cc(OC)c(OC)cc21 1, N=C1C(c2nc3ccccc3[nH]2)=C(O)CN1NC(=O)c1c[nH]c2ccccc12 1.1, O=C(CNC(c1ccccc1)c1ccccc1)Nc1ccc(F)cc1 1, Cc1cccc(N2CCN(c3ccc(C(N)=O)cc3[N+](=O)[O-])CC2)c1C 1, CCCNS(=O)(=O)c1ccc(CCC(=O)N2CCCC2)cc1 1.1, Cc1ccc(S(=O)(=O)NC(=O)COc2ccccc2C)cc1 1, CCOC(=O)c1sc(=NC(=O)/C=C/c2cccs2)n(C)c1C 1, CCN(CC)C(=O)Oc1ccc(OC(=O)N(CC)CC)cc1 1.1, COc1ccc(C(=O)CSc2nc(C)cc(C)n2)cc1[N+](=O)[O-] 1, CCc1ccc(CN(C)Cc2nc(Cc3ccccc3)no2)nc1 1.1, O=C(O/N=C(/c1ccccc1)c1ccncc1)c1ccccc1[N+](=O)[O-] 1.1, C=CCOC(=O)C1=C[C@@H](c2ccccc2)C[C@@H](OCc2ccc(CO)cc2)O1 1.1, COc1ccc(CNc2c(CO)cnc3c2cnn3C)cc1 1, COc1ccc(-c2nn(-c3ccccc3)cc2CN2CCCO2)c(F)c1 1.1, Clc1ccc(-n2nnnc2-c2cnc(-c3ccccn3)nc2-c2cccs2)cc1 1, CCN(C(=O)c1ccc(Br)cc1)c1ccccc1 1, O=S(=O)(Nc1ncccn1)c1ccc(NS(=O)(=O)c2cccc(Cl)c2Cl)cc1 1, COC(=O)COc1cccc2c(=O)n(CC(=O)NCCc3ccc(OC)c(OC)c3)ccc12 1
